# Screening data from PubChem.
# PLC-beta3 inh: PLC-beta3 (human) inhibition, primary screen | inhibition, % at 12.2 µM | Purified PLC-beta3, fluorogenic substrate, fluorescence | Q01970 | actives 0.18% (n = 370,000); in the data active = inhibition above about 11%
# Tn7 DDE FP: disrupts Tn7 cyclic peptide binding to fibrin D-Dimer-E complex; P02675; FP displacement of FITC-Tn7 peptide from fibrin DD(E); 0% = median of compound wells per plate; inhibition, % at 8.3 µM; actives 0.13% (n = 370,000); AID 720508;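 active = inhibition above the mean of compounds falling within the control limits plus 3 SD of them, cut at about 14% in these data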
#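 Assay system: human fibrin DD(E) protein / Input: 2 µM fibrin DD(E) / Benchmarks: high control of 10 µM Aha-Tn7 peptide / Measured by: fluorescence polarization of the labelled Tn7 tracer / Medium: Tris buffer with calcium and detergent, pH 7.8 / Timing: 10 min compound pre-incubation, 3 h probe incubation at room temperature / Repeats: one replicate per compound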
# ADAM17 inh: inhibits human ADAM17. P78536. recombinant ADAM17, EDANS/DABCYL FRET peptide cleavage. inhibition, % at 6.95 µM. actives 0.83% (n = 370,000). AID 720648;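 active = inhibition above the mean of compounds lying between control limits plus 3 SD, set per campaign, cut at about 8.5% in these data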
# Tn6 DDE FP: DD(E)-Tn6 binding inhibition, primary FP screen. P02675. Fibrin DD(E) TRITC-Tn6 fluorescence polarization displacement. inhibition, % at 8.3 µM. actives 0.21% (n = 370,000). AID 720509;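 active = inhibition above a per-campaign cutoff: mean of compounds within control limits plus 3 SD, cut at about 15% in these data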
# PLCg1 inh: blocks human PLC-gamma1 enzyme activity. P19174. purified PLC-gamma1, fluorogenic substrate, fluorescence. inhibition, % at 12.2 µM. actives 0.84% (n = 370,000); in the data active = inhibition above about 9.5%
# ADAM10 inh: inhibits human ADAM10; O14672; recombinant ADAM10, EDANS/DABCYL FRET peptide cleavage, 3 h; inhibition, % at 7 µM; actives 0.62% (n = 370,000); AID 720582;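 active = inhibition above a per-campaign cutoff equal to the mean of compounds falling between control-based bounds plus 3 SD, cut at about 20% in these data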
# DDE Tn7 confirm: DD(E)-Tn7 binding inhibition, FP confirmation; inhibition, % at 8.3 µM; actives 5% (n = 460); FP displacement of TRITC-Tn7 peptide from DD(E); 0% set at plate's compound-well median; AID 720628; shares compounds with Tn7 DDE FP;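 active = inhibition above the campaign cutoff, the mean of compounds within control limits plus 3 SD, cut at about 14% in these data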;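 also: displacers lower polarization since freed probe rises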
# Tn7 DDE ctr: counter-screen hit for Tn7 peptide-fibrin DD(E) binding disruption; actives 3% (n = 460); shares compounds with Tn7 DDE FP; inhibition, % at 8.3 µM; TRITC-Tn7 probe displacement, fluorescence polarization; AID 720633;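 active = inhibition above the cutoff, the mean of compounds lying between the control bounds plus 3 SD of those compounds, cut at about 17% in these data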
# A number is an active result; - = inactive; . = no result given. The list is not random: actives were taken first. Their share in the collection is about 2.3%.
SMILES,PLC-beta3 inh,Tn7 DDE FP,ADAM17 inh,Tn6 DDE FP,PLCg1 inh,ADAM10 inh,DDE Tn7 confirm,Tn7 DDE ctr
NC(=O)CC(NC(=O)Cc1ccc(Cl)cc1)c1ccc(NC2CCCC2)c([N+](=O)[O-])c1 (centres undefined),-,14.0,-,-,-,-,-,-
COc1ccc(Cn2cc(CN3[C@@H](CC(C)C)COc4ccc(Cl)cc4S3(=O)=O)nn2)cc1,-,-,-,-,-,-,.,.
Cc1ccc(OCc2nnc(SCC(=O)c3ccc(-c4ccccc4)cc3)n2Cc2ccco2)cc1,-,-,-,-,-,-,.,.
CCOC(=O)[C@]12CCCCC/C=C\1N(CCc1ccc(Cl)cc1)C(=O)[C@H]2CC(=O)N1CCCC1,-,-,-,-,-,-,.,.
Cc1ccc(N=Cc2ccccc2O)cc1Cl,-,15,-,-,-,-,-,-
COc1ccccc1NS(=O)(=O)c1cccc(C(=O)NCC(c2ccco2)N(C)C)c1 (centres undefined),-,14.4,-,-,-,-,-,-
N#CCC[C@H]1CC[C@]2(CCCN(S(=O)(=O)c3ccccc3)C2)O1,-,-,-,-,-,-,.,.
CCOC(=O)[C@]12CCCCC/C=C\1N(Cc1ccc(OC)cc1)C(=O)[C@H]2CC(=O)N1CCCCC1,-,-,-,-,-,-,.,.
N/C(=N\OC(=O)Cc1ccc(-c2ccccc2)cc1)c1cccc([N+](=O)[O-])c1,-,14,-,-,-,-,-,-
COC(=O)[C@]12C[C@H](CC(=O)N3CCOCC3)C(=O)N(Cc3ccco3)C1=C[C@H](C(C)C)O[C@@H]2C1CC1,-,-,-,-,-,-,.,.
O=C(Nc1ccc(F)cc1F)C1CCN(c2nnc(-n3cccc3)s2)CC1,-,-,-,-,-,-,.,.
CC(C)C[C@@H](CSc1ccccc1)N1CCN(C)CCC1=O,-,-,-,-,9.7,-,.,.
O=C1[C@@H]2CSCCS(=O)(=O)N2C(=O)N1C1CCCCC1,-,-,-,-,-,-,.,.
CNc1nc(N)c([N+](=O)[O-])c(Nc2ccccc2)n1,-,-,-,-,-,-,.,.
CC(C)CC1c2[nH]c3ccccc3c2CCN1C(=O)CCC(=O)N(C)C (centres undefined),-,15,-,-,-,-,-,-
COc1ccc2c(c1)CO[C@H]([C@H](O)COC(C)=O)[C@H]2/C=C/c1ccccc1,-,15,-,-,-,-,-,-
O=C1[C@H](Cc2ccccc2)NCC=CC[C@H](c2ccco2)N1Cc1ccccc1,-,15.7,-,-,-,-,-,-
Cc1ccc2nc(-c3ccccc3)c(Cc3ccccc3C(F)(F)F)n2c1,-,15.6,-,-,-,-,-,-
CCc1ccc(CN(C)C(=O)c2cc(COc3cc(C)c(Cl)c(C)c3)on2)nc1,-,-,-,-,-,-,.,.
CN(CCC1CCCCO1)C(=O)c1cc(COc2ccc(F)cc2F)on1 (centres undefined),-,-,-,-,-,-,.,.
C=CCOc1ccc(/C=C/C(=O)OCC(=O)NCCCc2ccccc2)cc1,-,14,-,-,-,-,-,-
CCOC(=O)Cn1cc(CN2CCS(=O)(=O)N(Cc3ccc(OC)cc3)C(C(=O)OC)C2)nn1 (centres undefined),-,-,-,-,-,-,.,.
COC(=O)[C@H](C(C)C)N(CCCc1cn(CC2CCCCC2)nn1)S(=O)(=O)c1ccccc1Br,-,-,-,-,-,-,.,.
O=C(Cc1ccccc1)NC1CCCCN(Cc2ccc(Cl)cc2)C1=O (centres undefined),-,-,-,-,-,-,.,.
C=CCn1c(SCc2c(Cl)cccc2Cl)nnc1-c1cccc(C)c1,-,-,-,-,-,-,.,.
SMILES,PLC-beta3 inh,Tn7 DDE FP,ADAM17 inh,Tn6 DDE FP,PLCg1 inh,ADAM10 inh,DDE Tn7 confirm,Tn7 DDE ctr
CCOC(=O)CC[C@@]1(C(=O)OCC)C[C@@H](CC(=O)N2CCN(C(=O)c3ccco3)CC2)C(=O)N2CCCC=C21,-,-,-,-,-,-,.,.
CCN(C(=O)C(C)N1C(=O)/C(=C/c2ccco2)SC1=S)C1CCS(=O)(=O)C1 (centres undefined),-,14.2,-,-,-,-,-,-
COc1cccc(NC(=O)COC(=O)c2ccc(S(=O)(=O)NCc3ccco3)cc2)c1,-,15,-,-,-,-,-,-
c1ccc(-c2ccc(CNC3CC3)cc2)cc1,-,14,-,-,-,-,-,-
O=C(NCCC(=O)N1CCN(c2ccccn2)CC1)c1ccc([N+](=O)[O-])cc1,-,15,-,-,-,-,-,-
CCCS(=O)(=O)n1nc(-c2ccc(C)cc2)cc1N,-,13.9,-,-,-,-,-,-
NC(=O)[C@@H]1CCOc2c(I)cc([N+](=O)[O-])cc2C(=O)N[C@@H](CO)C(=O)NCC(=O)N1,-,-,-,-,-,-,.,.
O=C1C2C(C(=O)N1/N=C/c1ccco1)C1C=CC2C12CC2 (centres undefined),-,-,-,-,-,-,.,.
CC[C@H](CCCCCCCn1ccc2ccccc21)CCC(=O)N(c1ccccc1)c1ccccc1,-,-,-,-,-,-,.,.
CC(=O)c1ccccc1NC(=O)CCCNC(=O)c1ccc(Cl)cc1,-,14.7,-,-,-,-,-,-
Cc1ccc(NC(=O)CS(=O)CC(=O)N(c2ccc(C)cc2)C(C)C(=O)NC2CCCCC2)cc1 (centres undefined),-,14.8,-,-,-,-,-,-
Cc1ccccc1Cn1cc(CN2[C@H](CC(C)C)COc3cc(Br)ccc3S2(=O)=O)nn1,-,-,-,-,-,-,.,.
CC(C)(C)C1CCc2[nH]nc(C(=O)O)c2C1 (centres undefined),-,-,-,-,15,-,.,.
O=C(OCn1nnc2ccccc2c1=O)c1cccnc1Cl,-,-,-,-,12,-,.,.
CCOC(=O)C1CCN(C(=O)C(C)(C)NC(=O)Nc2ccc3c(c2)CCC3)CC1,-,-,-,-,-,-,.,.
CN(C)S(=O)(=O)c1ccc(C(=O)NCC(=O)N/N=C/c2cccs2)cc1,-,15,-,-,-,-,-,-
